Bioassay records (PubChem BioAssay)
SIAE primary: blocks human sialic acid acetylesterase. SIAE FP-Rh probe binding, fluorescence polarization. Q9HAT2. actives 0.69% (n = 370,000). inhibition, % at 9.66 µM;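 active means inhibition above a cutoff: mean of compounds within the control limits plus 3 SD of those, cut at about 17% in these data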;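 further: 0% = plate median of compound wells and 100% = probe without SIAE protein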
mABHD4 FP: inhibits mouse alpha/beta hydrolase domain 4 | Q8VD66 | purified mABHD4, FP-Rh probe fluorescence polarization | inhibition, % at 8.92 µM | actives 0.54% (n = 370,000) | AID 720543;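 active means inhibition exceeding the mean over every tested compound plus 3 SD, cut at about 30% in these data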;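 further: 0% = plate median of compound wells and 100% = S159A mutant with DMSO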
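system = mouse ABHD4 enzyme, wild type | medium = HEPES pH 7.0, NaCl, Pluronic buffer | also added = FP-Rh probe | incubation = Enzyme–compound pre-incubation 45 min, then probe 60 min, both 25 °C | technique = fluorescence polarization, excitation 525 nm, emission 598 nm, BODIPY TMR filters | controls = S159A mutant high control, sample median low control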
HTRA1 inh: inhibitors of human serine peptidase HTRA1. Q92743. recombinant HTRA1, FP-rhodamine activity-based probe, fluorescence polarization. inhibition, % at 5.96 µM. actives 0.5% (n = 340,000). AID 504803; in the data active means inhibition above about 36%;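 further: 0% = enzyme with DMSO and 100% = wells lacking enzyme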
Target sequence (Q92743 whole entry, looked up): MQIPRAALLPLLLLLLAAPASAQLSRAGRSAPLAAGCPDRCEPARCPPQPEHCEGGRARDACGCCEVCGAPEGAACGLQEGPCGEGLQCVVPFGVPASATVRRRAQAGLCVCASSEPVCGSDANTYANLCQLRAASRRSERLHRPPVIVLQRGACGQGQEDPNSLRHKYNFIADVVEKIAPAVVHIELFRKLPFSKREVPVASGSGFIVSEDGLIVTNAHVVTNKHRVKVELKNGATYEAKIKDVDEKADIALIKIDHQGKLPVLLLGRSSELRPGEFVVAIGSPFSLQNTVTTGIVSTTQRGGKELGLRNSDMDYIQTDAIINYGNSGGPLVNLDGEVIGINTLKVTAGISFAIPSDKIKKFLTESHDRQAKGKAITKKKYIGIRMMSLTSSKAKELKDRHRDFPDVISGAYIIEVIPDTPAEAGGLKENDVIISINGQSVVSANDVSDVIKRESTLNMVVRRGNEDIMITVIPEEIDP
RBBP9 inhibitor: inhibitors of human serine hydrolase RBBP9; O75884; recombinant RBBP9, FP-Rh probe fluorescence polarization; AID 1515; actives 0.2% (n = 220,000); inhibition, % at 7.94 µM;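 active means inhibition above the campaign mean of all tested compounds plus 3 SD, cut at about 14% in these data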;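 further: plate controls were DMSO wells with RBBP9 for no effect and wells lacking RBBP9 protein for full effect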
Target sequence (O75884 whole entry, looked up): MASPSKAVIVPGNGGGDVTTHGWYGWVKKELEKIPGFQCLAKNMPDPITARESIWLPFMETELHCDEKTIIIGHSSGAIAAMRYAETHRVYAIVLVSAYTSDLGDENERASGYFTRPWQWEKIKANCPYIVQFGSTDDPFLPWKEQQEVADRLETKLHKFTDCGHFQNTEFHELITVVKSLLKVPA
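Test system: recombinant human RBBP9; Timing: 30 min then 45 min, 25 °C; Detection: fluorescence polarization; Control set: RBBP9 with DMSO as uninhibited control, no-protein wells as full inhibition; Compound dosing: one concentration, 7.94 µM nominal, 0.794% DMSO; Probe or stimulus: FP-Rh activity-based probe, 375 nM before mixing.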
mABHD4 conf: confirmation of mouse ABHD4 inhibitors; inhibition, % at 8.92 µM; shares compounds with mABHD4 FP; actives 55% (n = 1,800); purified mABHD4, FP-Rh probe fluorescence polarization;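 active means mean inhibition across replicates above the hit cutoff set in the primary screen, cut at about 30% in these data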;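 further: 0% = wild-type ABHD4 with DMSO and 100% = catalytically dead S159A mutant with DMSO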
Starred values were filed as active, the others as inactive; nt = no result given; ! = a repeat was not active. An excerpt weighted towards active compounds, which were near 1.4% of everything screened.

SMILES | SIAE primary | mABHD4 FP | HTRA1 inh | RBBP9 inhibitor | mABHD4 conf
C[N+](C)(C)CCN1CCc2ccccc21 | 4 | -1 | nt | nt | nt
C[n+]1c2cc(N)ccc2cc2ccc(N)cc21 | 25*! | 30*! | 33 | nt | 43*
Clc1cccc(-c2ccc(-c3nc4ccccn4c3NCc3ccccc3)cc2)c1 | 10 | 37* | -13 | nt | 33*
CN(C)c1cc[n+](CC(=O)Nc2cc(C(F)(F)F)ccc2Cl)cc1 | 3 | 0 | -3 | -9 | nt
CCN(CC)c1cccc(OCC(=O)N(C)CCC#N)c1 | -46 | 63* | 23 | 7 | -53
O=C(COc1ccccc1)Nc1nc2cc3c(cc2s1)OCO3 | -9 | 36* | -3 | nt | 40*
COc1ccc(NC(=S)Nc2ccc(N)c([N+](=O)[O-])c2)cc1 | 2 | 34* | 36 | -5 | 8
COC(=O)[C@]12C[C@H](CC(=O)NCc3cccc(C(F)(F)F)c3)C(=O)N(Cc3cccc4ccccc34)C1=C[C@H](C(C)(C)C)O[C@@H]2C | -2 | -10 | nt | nt | nt
Fc1cccc(Cn2ccc3ccc(-c4ccc5ccn(Cc6ccccc6)c5c4)cc32)c1 | -1 | 10 | nt | nt | nt
CC(C)[C@@H](CO)NC(=O)[C@H]1O[C@@H](n2cnc3c(N)ncnc32)[C@H](O)[C@@H]1O | 8 | 0 | nt | nt | nt
COCCCn1cnnc1SC(C)C(=O)Nc1ccc(S(=O)(=O)N2CCOCC2)cc1 (configuration not stated) | 3 | 2 | 10 | nt | nt
O=C1S/C(=C\c2ccc(O)c([N+](=O)[O-])c2)C(=O)N1c1ccccc1Cl | -5 | 55* | 8 | -1 | 44*
O=C(NCCc1c[nH]c2ccccc12)OCc1cn(-c2ccc(Cl)cc2)nn1 | 0 | -10 | nt | nt | nt
CN(C)CCNc1ncnc2c1ncn2[C@H]1CN(Cc2ccc3c(c2)OCO3)C[C@@H](CO)O1 | -4 | 34* | nt | nt | 15
C/C=C/c1ccc(O)c(OC)c1 | 11 | -6 | 4 | nt | nt
CCOC(=O)[C@H]1[C@H]2COc3cc(OC)ccc3[C@@H]2N2C(=O)N(c3ccc(Cl)cc3)C(=O)[C@@]12C | nt | nt | -22 | nt | nt
O=C(NCc1csc(-c2ccccc2)n1)c1cc(F)cc2c1OCOC2 | 8 | -8 | -7 | -11 | nt
O=C(NCCc1ccccc1Cl)[C@@H]1CCCN1C(=O)[C@@H](NC(=O)N1CCOCC1)C1CCCCC1 | -4 | 3 | nt | nt | nt
CC1CCCCCCC1OC(=O)c1ccccc1C(=O)O (configuration not stated) | -1 | 9 | 6 | nt | nt
COc1ccc(Cl)cc1NC(=O)NNC(=O)c1ccccn1 | 3 | 40* | 2 | nt | 29
Cn1cccc1/C=C1\SC(=S)N(NC(=O)c2ccccc2O)C1=O | -2 | 2 | 3 | 1 | nt
COCCN(C(=O)CSc1nnc(C)n1-c1ccc(C)cc1)c1c(N)n(Cc2ccccc2)c(=O)[nH]c1=O | -1 | 1 | 2 | nt | nt
CCOC(=O)C1=C(C)NC2=C(C(=O)c3ccccc32)C1c1ccc(O)cc1 (configuration not stated) | 5 | 43* | 22 | -6 | 49*
Cc1cccc(OCCC(=O)Nc2ccc(N3CCOCC3)cc2N2CCOCC2)c1 | -3 | 35* | 1 | nt | -16
C[C@H](CO)N1C[C@H](C)[C@@H](CN(C)C(=O)Nc2ccc3c(c2)OCO3)Oc2ccc(NC(=O)Cn3cnnn3)cc2C1=O | 3 | -1 | -3 | nt | nt
SMILES | SIAE primary | mABHD4 FP | HTRA1 inh | RBBP9 inhibitor | mABHD4 conf
Cc1nn(Cc2ccccc2)c2c1C(c1ccc(Cl)cc1)C(C#N)=C(N)O2 (configuration not stated) | 2 | 34* | 8 | -7 | -1
NC(=S)NN=Cc1nccc2c(N)cccc12 | 6 | 36* | 16 | nt | 44*
Cc1ccc(C(=O)O)cc1-c1ccc(/C=C2/NC(=O)N(c3ccccc3)C2=O)o1 | -1 | 46* | -5 | -5 | 30*
Oc1ccc(C=Nc2ccc(N3CCOCC3)cc2)c(O)c1 | 6 | 27 | 35 | 5 | nt
O=c1c2oc3nc4c(cc3c2ncn1CCCc1ccccc1)CCCC4 | -3 | -2 | -1 | -3 | nt
CCC(c1nnnn1-c1ccc2c(c1)OCCO2)N1CCN(c2ccc(C(F)(F)F)cc2[N+](=O)[O-])CC1 (configuration not stated) | -6 | -1 | nt | nt | nt
COc1ccccc1NC(=S)NCCc1c[nH]c2ccccc12 | 3 | 0 | -1 | -3 | nt
CC(C)(C)OC(=O)C[C@@H]1C/C=C\C[C@H](CC(=O)NCCO)C(=O)N[C@@H](Cc2ccccc2)COC1=O | 3 | 6 | -4 | nt | nt
O=C(CSc1nc2ccccc2[nH]1)NN=Cc1ccccc1C(=O)O | 2 | -2 | nt | nt | nt
COc1cc(C(=O)Nc2cc3c4c(c2)CC(=O)N4CCC3)cc(OC)c1OC | -3 | 2 | -4 | nt | nt
O=[N+]([O-])c1ccc(O)c(/C=N/NC(=S)Nc2ccc(Cl)cc2Cl)c1 | 14 | 35* | 32 | -2 | 27
COc1ccccc1N1C(=O)C2C(c3ccc(F)cc3)NN(C(=O)c3ccc(C)cc3)C2C1=O (configuration not stated) | 1 | 34* | 1 | -7 | 24
COc1ccccc1OCC(=O)Nc1cc(S(=O)(=O)N2CCOCC2)ccc1N1CCCCC1 | -1 | -7 | -21 | nt | nt
O=c1oc2ccccc2nc1/C=C(O)/C=C\c1ccccc1 | 4 | 33* | 9 | -6 | 9
COc1ccc(-n2nc3c(=O)[nH][nH]c3cc2=O)cc1 | 0 | 32* | 16 | 0 | 42*
O=C(c1cc([N+](=O)[O-])ccc1Cl)N1CCN(c2ccc([N+](=O)[O-])cc2)CC1 | -1 | 40* | -5 | -6 | -3
O=S1(=O)c2ccc(N3CCSCC3)cc2Oc2ccccc2CN1Cc1cn(Cc2ccc(Cl)cc2)nn1 | -2 | -1 | nt | nt | nt
COc1cc(/C=C2\SC(=S)N(Nc3ccccc3)C2=O)cc(OC)c1OC | 2 | 33* | -11 | -12 | 40*
Cn1cc(CN2CCC(C(O)c3cccs3)CC2)c(-c2ccccc2F)n1 (configuration not stated) | 2 | 48* | 5 | -4 | 2
CC(=O)c1ccc(NC(=O)C2=CC(c3ccco3)=NS(=O)(=O)N2C)cc1 | -5 | -2 | 6 | nt | nt
Cc1cccc(C)c1NC(=S)NC(=O)c1cccc(Cl)c1 | 0 | -1 | nt | nt | nt
Cc1ccccc1C(=O)Nc1ccccc1 | 2 | -1 | 0 | -3 | nt
Cc1ccc(C)c(S(=O)(=O)/N=C2\C=C(NS(=O)(=O)c3ccccc3)C(=O)c3ccccc32)c1 | -4 | 46* | 13 | nt | 58*
Cc1ccc2c(c1)c(Sc1ccccc1)c(CC(=O)O)n2C | 2 | 30* | 1 | -9 | 35*
CN(C(=S)NC(=O)C1CC1)c1ccc(O)cc1 | 3 | 30* | 6 | nt | -2
CCOC(=O)N[C@H](C(=O)N1CCC[C@H]1C(=O)NCCc1ccccc1Cl)C1CCCCC1 | 2 | 1 | nt | nt | nt
